Consider nine compounds from ChEMBL document CHEMBL1909548, “Ligustrazine derivatives. Part 5: design, synthesis and biological evaluation of novel ligustrazinyloxy-cinnamic acid derivatives as potent cardiovascular agents” (Eur J Med Chem, 2011).

Structures are written as SMILES. A value given as a limit tells only on which side of the number the result lay.

The test system of assay [1] is ECV-304. Nature of the assay: Protection against H2O2-induced toxicity in human ECV304 cells assessed as proliferation rate at 25 uM pretreated for 24 hrs before H2O2 challenge measured after 12 hrs by MTT assay. It counts as functional. The conditions noted are these: read-out: Activity. The essentials:
(§1)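 ECV-304 cells were seeded at 6×10³/well and grown to confluence. Cells were pretreated 24 h with compound in DMSO (final ≤0.05%), then given H2O2 (150) for 12 h at 37 °C, 5% CO2. MTT (5 mg/mL) was added for 4 h, formazan dissolved in DMSO, and A570 read. Proliferation rate = [OD(compd)−OD(H2O2)]/[OD(control)−OD(H2O2)]×100%. EC50 was calculated from proliferation rates by formula.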

Assay [2] has as its system ECV-304. Nature of the assay: Protection against H2O2-induced toxicity in human ECV304 cells assessed as proliferation rate at 12.5 uM pretreated for 24 hrs before H2O2 challenge measured after 12 hrs by MTT assay. It counts as functional. Particulars: read-out: Activity. A digest of the protocol:
as §1

The test system of assay [3] is ECV-304. Nature of the assay: Protection against H2O2-induced toxicity in human ECV304 cells assessed as proliferation rate at 50 uM pretreated for 24 hrs before H2O2 challenge measured after 12 hrs by MTT assay. It counts as functional. The conditions noted are these: read-out: Activity. A digest of the protocol: as §1
Assay [4] is described as follows: Antiplatelet activity in rabbit platelet rich plasma assessed as inhibition rate of ADP-induced platelet aggregation at 200 uM after 5 mins by aggregometry. It counts as functional. Particulars: Oryctolagus cuniculus. The essentials:
(§2)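 Rabbit platelet-rich plasma obtained by centrifuging blood at 1000 rpm for 5 min. Platelet-poor plasma (3000 rpm, 15 min) served as the reference. Platelets were adjusted to 3×10¹¹/L. PRP was mixed with compound at final levels 400, 200, 100 or 50 and incubated at 37 °C for 5 min before aggregation was read. IC50 was derived by linear regression.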

Assay [5] can be described thus: Antiplatelet activity in rabbit platelet rich plasma assessed as inhibition rate of ADP-induced platelet aggregation at 400 uM after 5 mins by aggregometry. It counts as functional. The conditions noted are these: Oryctolagus cuniculus. The essentials: as §2
Assay [6] in a line: Antiplatelet activity in rabbit platelet rich plasma assessed as inhibition rate of ADP-induced platelet aggregation at 50 uM after 5 mins by aggregometry. It counts as functional. The conditions noted are these: Oryctolagus cuniculus. A digest of the protocol:
as §2

Assay [7] is described as follows: Antiplatelet activity in rabbit platelet rich plasma assessed as inhibition rate of ADP-induced platelet aggregation at 100 uM after 5 mins by aggregometry. It counts as functional. Particulars: Oryctolagus cuniculus. A digest of the protocol:
as §2

Assay [8] can be described thus: Antiplatelet activity in rabbit platelet rich plasma assessed as inhibition of ADP-induced platelet aggregation after 5 mins by aggregometry. Particulars: Oryctolagus cuniculus. It counts as functional. The essentials:
as §2

Assay [9] deals with ECV-304. In words: Protection against H2O2-induced toxicity in human ECV304 cells assessed as proliferation rate pretreated for 24 hrs before H2O2 challenge measured after 12 hrs by MTT assay. It counts as functional, cell-based. The essentials:
as §1

In assay [10] the test system is ECV-304. In words: Protection against H2O2-induced toxicity in human ECV304 cells assessed as proliferation rate at 100 uM pretreated for 24 hrs before H2O2 challenge measured after 12 hrs by MTT assay. The conditions noted are these: read-out: Activity. It counts as functional. A digest of the protocol:
as §1

With `CCOC(=O)/C=C/c1cc(Cl)ccc1OCc1nc(C)c(C)nc1C`, the growth at 25 µM with ECV-304 [1] was -94.4%. For the same compound, in the assay with ECV-304 [2], the growth at 12.5 µM is -0.46%. In the assay with ECV-304 [3], the growth at 50 µM is -186%. Also, the inhibition at 200 µM in assay [4] is 14.5%. Further, the inhibition at 400 µM in [5] came out at 18.7%. Further, the inhibition at 50 µM in [6] was 7.66%. In addition, the inhibition at 100 µM in [7] is 11.3%. The 50% inhibitory concentration (IC50) in [8] was more than 2000 µM. In addition, the EC50 in the assay with ECV-304 [9] stood at 16900 µM.

Turning to `CCOC(=O)/C=C/c1cccc(OCc2nc(C)c(C)nc2C)c1`, in the assay with ECV-304 [1], the growth at 25 µM was -180%. Further, the growth at 12.5 µM with ECV-304 [2] is -1.52%. In addition, in the assay with ECV-304 [3], the growth at 50 µM worked out at 278%. Moreover, the inhibition at 200 µM in assay [4] stood at 34.8%. Moreover, in assay [5], the inhibition at 400 µM came out at 43%. Besides, the inhibition at 50 µM in [6] was found to be 14.5%. Moreover, in [7], the inhibition at 100 µM is 29.4%. For the same compound, in assay [8], the IC50 worked out at 628 µM. For the same compound, the EC50 in the assay on ECV-304 [9] worked out at 4330 µM.

Take `CCOC(=O)/C=C/c1ccc(OCc2nc(C)c(C)nc2C)cc1`: the growth at 25 µM in the assay on ECV-304 [1] is -10.8%. Besides, in the assay with ECV-304 [2], the growth at 12.5 µM is -1.79%. For the same compound, the growth at 50 µM in the assay with ECV-304 [3] was -6.36%. In addition, the inhibition at 200 µM in assay [4] worked out at 15.5%. Besides, the inhibition at 400 µM in [5] worked out at 22.7%. In assay [6], the inhibition at 50 µM was 9.8%. Further, the inhibition at 100 µM in assay [7] is 11.9%. The IC50 in assay [8] is more than 2000 µM. In the assay on ECV-304 [9], the half-maximal effective concentration (EC50) amounted to 206 µM. In addition, in the assay with ECV-304 [10], the growth at 100 µM is -7.56%.

Consider `CCOC(=O)/C=C/c1ccc(OCc2nc(C)c(C)nc2C)c(OC)c1`, for which the growth at 25 µM with ECV-304 [1] was found to be 43.5%. Moreover, the growth at 12.5 µM with ECV-304 [2] came out at 29.5%. Besides, the growth at 50 µM in the assay with ECV-304 [3] stood at 50.9%. Also, the inhibition at 200 µM in assay [4] was 40.2%. In assay [5], the inhibition at 400 µM came to 49.5%. Moreover, the inhibition at 50 µM in [6] is 26.2%. Further, the inhibition at 100 µM in [7] is 36.9%. In [8], the IC50 was determined as 449 µM. In the assay with ECV-304 [9], the EC50 came to 109 µM. For the same compound, the growth at 100 µM in the assay with ECV-304 [10] was determined as 70.2%.

As for `O=C(O)/C=C/c1ccc(Cn2ccnc2)cc1` [OZAGREL], in assay [4], the inhibition at 200 µM stood at 45.4%. The inhibition at 400 µM in [5] was 55.3%. Also, in assay [6], the inhibition at 50 µM was determined as 23.3%. Also, in assay [7], the inhibition at 100 µM is 27.3%. For the same compound, the IC50 in assay [8] worked out at 360 µM.

Consider `COc1cccc(/C=C/C(=O)O)c1OCc1nc(C)c(C)nc1C`, for which, in the assay on ECV-304 [1], the growth at 25 µM was -0.71%. In addition, the growth at 12.5 µM in the assay on ECV-304 [2] is -164%. Also, the growth at 50 µM in the assay with ECV-304 [3] amounted to 50.3%. In addition, in [4], the inhibition at 200 µM stood at 28.4%. Further, the inhibition at 400 µM in assay [5] stood at 47.6%. In addition, the inhibition at 50 µM in assay [6] was 8.97%. For the same compound, the inhibition at 100 µM in [7] came to 26.1%. The IC50 in assay [8] was determined as 522 µM. In addition, the EC50 in the assay on ECV-304 [9] stood at 3590 µM.

On to `CCOC(=O)/C=C/c1cc(OC)c(OCc2nc(C)c(C)nc2C)c(OC)c1`, for which, in the assay with ECV-304 [1], the growth at 25 µM is -81.9%. Further, the growth at 12.5 µM with ECV-304 [2] was -31.1%. Further, the growth at 50 µM in the assay with ECV-304 [3] is -94.2%. Besides, in [4], the inhibition at 200 µM amounted to 38.5%. Also, the inhibition at 400 µM in assay [5] turned out to be 48.1%. Moreover, the inhibition at 50 µM in assay [6] is 31%. Further, the inhibition at 100 µM in assay [7] stood at 35%. Also, the IC50 in assay [8] was 631 µM. Moreover, the EC50 in the assay on ECV-304 [9] amounted to 2310 µM. In addition, in the assay with ECV-304 [10], the growth at 100 µM was -180%.

Turning to `Cc1nc(C)c(COc2c(Br)cc(Br)cc2/C=C/C(=O)O)nc1C`, the growth at 25 µM with ECV-304 [1] came out at 4.21%. Also, the growth at 12.5 µM with ECV-304 [2] was -22.3%. The growth at 50 µM in the assay with ECV-304 [3] came to 48.5%. For the same compound, the inhibition at 200 µM in assay [4] amounted to 33.1%. The inhibition at 400 µM in assay [5] was determined as 37.4%. In addition, the inhibition at 50 µM in assay [6] stood at 18.1%. In [7], the inhibition at 100 µM turned out to be 20%. In addition, the IC50 in [8] was determined as 1310 µM. Besides, the EC50 with ECV-304 [9] is 155 µM. Besides, the growth at 100 µM in the assay with ECV-304 [10] was -24.8%.

Take `CCOC(=O)/C=C/c1cc(Br)c(OCc2nc(C)c(C)nc2C)c(Br)c1`: the growth at 25 µM with ECV-304 [1] worked out at 57%. Further, in the assay with ECV-304 [2], the growth at 12.5 µM is -130%. Moreover, the growth at 50 µM with ECV-304 [3] turned out to be 66.1%. Besides, the inhibition at 200 µM in [4] was found to be 16.3%. In addition, the inhibition at 400 µM in assay [5] is 20.7%. Besides, the inhibition at 50 µM in assay [6] amounted to 6.77%. For the same compound, the inhibition at 100 µM in [7] worked out at 10.7%. Besides, the IC50 in [8] is more than 2000 µM. Also, in the assay on ECV-304 [9], the EC50 is 1970 µM.
